{"source": "ChEMBL document CHEMBL4837218", "about": "“Synthesis and in vitro antitumour activity of 4(R)-methyl-3-O-phosphonomethyl-α-l-threose nucleosides” (Eur J Med Chem, 2021)", "key": {"MCF7 [1]": {"system": "MCF7", "test": "Induction of apoptosis in human MCF7 cells assessed as increase in cleaved caspase 3 protein expression at 4 uM measured after 48 hrs in presence of cdc25c inhibitor, NSC663284 by western blot analysis", "type": "functional, cell-based", "method_in_brief": "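Four arms per cell line: untreated, test compound, 0.3 µM NSC663284 alone, and combination. Proteins harvested after 48 h and resolved by SDS-PAGE on 5–15% gels, transferred to nitrocellulose. Blocked 2 h in milk/PBS-Tween, primary antibodies overnight at 4 °C, biotin-conjugated secondary. Read on X-ray film with densitometry.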"}, "MCF7 [2]": {"system": "MCF7", "test": "Cell cycle arrest in human MCF7 cells assessed as accumulation of cells at G2/M phase at 4 uM in presence of inhibitor cdc25c inhibitor, NSC663284 measured after 48 hrs by PI staining based flow cytometry", "type": "functional", "method_in_brief": "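Four arms (untreated, test compound alone, 0.3 NSC663284 alone, combination) applied to cells for 48 h. Cells were fixed in 70% ice-cold ethanol at 4 °C overnight and stained with RNase/PI for 30 min in the dark. G2/M fraction was read by flow cytometry.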"}, "MCF7 [3]": {"system": "MCF7", "test": "Induction of apoptosis in human MCF7 cells assessed as increase in cleaved caspase 9 protein expression at 1 to 4 uM measured after 48 hrs by western blot analysis", "type": "functional, cell-based", "details": "dose 1-4 µM", "method_in_brief": "(§1)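 MCF-7 and MDA-MB-231 breast cancer cells treated 48 h with a concentration series, then lysed for protein. SDS-PAGE on 5–15% gels, transfer to nitrocellulose. Blocked 2 h in 5% nonfat milk/PBS-0.1% Tween 20, primary antibodies overnight at 4 °C, biotin-conjugated secondary 1 h. X-ray film detection with densitometric quantification.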"}, "MDA-MB-231 [4]": {"system": "MDA-MB-231", "test": "Induction of apoptosis in human MDA-MB-231 cells assessed as late apoptotic cells at 6 uM measured after 48 hrs by Annexin V-FITC/propidium iodide staining based flow cytometric analysis (reference value: 0.3%)", "type": "functional"}, "MDA-MB-231 [5]": {"system": "MDA-MB-231", "test": "Induction of apoptosis in human MDA-MB-231 cells assessed as early apoptotic cells at 9 uM measured after 48 hrs in presence of cdc25c inhibitor, NSC663284 by AnnexinV-FITC/PI staining based flow cytometry (reference value: 7.4%)", "type": "functional"}, "MDA-MB-231 [6]": {"system": "MDA-MB-231", "test": "Antiproliferative activity against human MDA-MB-231 cells assessed as reduction in cell viability at 0.03 to 16 uM measured after 24 to 72 hrs by MTT assay", "type": "functional, cell-based", "details": "dose 0.03-16 µM, time 24-72 hrs", "method_in_brief": "(§2)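 MTT viability time course on the breast cancer cells with increasing compound concentrations for 24, 48 and 72 h. Cells seeded at 3000/well and allowed 12 h before treatment. MTT (5 mg/mL solution) applied for 4 h, crystals dissolved in DMSO, absorbance read at 570/630 nm. Viability expressed relative to untreated cells.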"}, "MCF7 [7]": {"system": "MCF7", "test": "Induction of apoptosis in human MCF7 cells assessed as early apoptotic cells at 4 uM measured after 48 hrs in presence of cdc25c inhibitor, NSC663284 by AnnexinV-FITC/PI staining based flow cytometry (reference value: 0.9%)", "type": "functional"}, "MCF7 [8]": {"system": "MCF7", "test": "Induction of apoptosis in human MCF7 cells assessed as late apoptotic cells at 1 uM measured after 48 hrs by Annexin V-FITC/propidium iodide staining based flow cytometric analysis (reference value: 0.6 %)", "type": "functional"}, "MCF7 [9]": {"system": "MCF7", "test": "Induction of mitochondrial membrane potential loss in human MCF7 cells assessed as green fluorescence intensity at 1 uM measured after 48 hrs by JC1 staining-based flow cytometry analysis (reference value: 8.1 %)", "type": "functional"}, "GES1": {"system": "GES1", "test": "Antiproliferative activity against human GES1 cells assessed as growth inhibition measured after 72 hrs by MTT assay", "type": "functional, cell-based", "details": "GES1, 72 h", "method_in_brief": "(§3)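 Cells seeded at 3000 exponentially growing cells/well and incubated 12 h at 37 °C. Medium then replaced with fresh medium containing graded compound concentrations for 72 h; 5-FU positive control. MTT (5 mg/mL solution) added for 4 h, formazan dissolved in DMSO, absorbance read at 570 nm (reference 630 nm). Relative percentage inhibition of viable cells calculated; IC50 reported as mean ± standard deviation.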"}, "MCF7 [10]": {"system": "MCF7", "test": "Induction of mitochondrial membrane potential loss in human MCF7 cells assessed as green fluorescence intensity at 2 uM measured after 48 hrs by JC1 staining-based flow cytometry analysis (reference value: 8.1 %)", "type": "functional"}, "MCF7 [11]": {"system": "MCF7", "test": "Induction of G2/M phase cell cycle arrest in human MCF7 cells assessed as increase in cdc25c protein expression at 1 to 4 uM measured after 48 hrs by western blot analysis", "type": "functional, cell-based", "details": "dose 1-4 µM", "method_in_brief": "(§4)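 Cells exposed to graded concentrations for 48 h, then proteins extracted. Run on SDS-PAGE (5–15% gels) and transferred to nitrocellulose. Blocked 2 h in 5% nonfat milk in PBS/0.1% Tween 20, primary antibody overnight at 4 °C, biotin-conjugated secondary 1 h. Visualized on X-ray film with densitometric quantitation; three independent experiments.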"}, "MCF7 [12]": {"system": "MCF7", "test": "Antiproliferative activity against human MCF7 cells assessed as reduction in cell viability at 0.06 to 16 uM measured after 24 to 72 hrs by MTT assay", "type": "functional, cell-based", "details": "dose 0.06-16 µM, time 24-72 hrs", "method_in_brief": "as §2"}, "MDA-MB-231 [13]": {"system": "MDA-MB-231", "test": "Induction of DNA damage in human MDA-MB-231 cells assessed as increase in Chk2 phosphorylation at Thr68 residue at 3 to 9 uM measured after 48 hrs by western blot analysis", "type": "functional, cell-based", "details": "dose 3-9 µM", "method_in_brief": "as §4"}, "MCF7 [14]": {"system": "MCF7", "test": "Induction of apoptosis in human MCF7 cells assessed as early apoptotic cells at 2 uM measured after 48 hrs by Annexin V-FITC/propidium iodide staining based flow cytometric analysis (reference value: 3 %)", "type": "functional"}, "MCF7 [15]": {"system": "MCF7", "test": "Induction of apoptosis in human MCF7 cells assessed as late apoptotic cells at 4 uM measured after 48 hrs by Annexin V-FITC/propidium iodide staining based flow cytometric analysis (reference value: 0.6 %)", "type": "functional"}, "MCF7 [16]": {"system": "MCF7", "test": "Induction of apoptosis in human MCF7 cells assessed as late apoptotic cells at 2 uM measured after 48 hrs by Annexin V-FITC/propidium iodide staining based flow cytometric analysis (reference value: 0.6 %)", "type": "functional"}, "MCF7 [17]": {"system": "MCF7", "test": "Cell cycle arrest in human MCF7 cells assessed as accumulation at G1 phase at 2 uM measured after 48 hrs by propidium iodide staining based flow cytometry (reference value: 70.09 %)", "type": "functional"}, "MCF7 [18]": {"system": "MCF7", "test": "Induction of apoptosis in human MCF7 cells assessed as reduction in Mcl-1 protein expression at 1 to 4 uM measured after 48 hrs by western blot analysis", "type": "functional, cell-based", "details": "dose 1-4 µM", "method_in_brief": "as §1"}, "MCF7 [19]": {"system": "MCF7", "test": "Induction of DNA damage in human MCF7 cells assessed as increase in Chk2 phosphorylation at Thr68 residue at 1 to 4 uM measured after 48 hrs by western blot analysis", "type": "functional, cell-based", "details": "dose 1-4 µM", "method_in_brief": "as §4"}, "ECa-109 cell line": {"system": "ECa-109 cell line", "test": "Antiproliferative activity against human ECa-109 cells assessed as cell growth inhibition measured after 72 hrs by MTT assay", "type": "functional, cell-based", "details": "ECa-109, 72 h", "method_in_brief": "as §3"}, "MCF7 [20]": {"system": "MCF7", "test": "Induction of mitochondrial membrane potential loss in human MCF7 cells assessed as red fluorescence intensity at 4 uM measured after 48 hrs by JC1 staining-based flow cytometry analysis (reference value: 91.9%)", "type": "functional"}, "MDA-MB-231 [21]": {"system": "MDA-MB-231", "test": "Induction of mitochondrial membrane potential loss in human MDA-MB-231 cells assessed as red fluorescence intensity at 3 uM measured after 48 hrs by JC1 staining-based flow cytometry analysis (reference value: 99.2 %)", "type": "functional"}, "MCF7 [22]": {"system": "MCF7", "test": "Induction of mitochondrial membrane potential loss in human MCF7 cells assessed as red fluorescence intensity at 1 uM measured after 48 hrs by JC1 staining-based flow cytometry analysis (reference value: 91.9%)", "type": "functional"}}, "note": "Activity calls are given as the source filed them. The calls are words filed in the database; no cut-off is given here.", "data": [{"smiles": "C[C@H]1O[C@@H](n2cnc3c(N)nc(F)nc32)[C@H](O)[C@H]1OCP(=O)([O-])[O-].[Na+].[Na+]", "values": [{"measurement": "Activity", "setting": "MCF7 [1]", "result": "inactive"}, {"measurement": "Activity", "setting": "MCF7 [2]", "result": "inactive"}, {"measurement": "Activity", "setting": "MCF7 [3]", "result": "Active"}, {"measurement": "Activity", "setting": "MDA-MB-231 [4]", "result": 18.8, "unit": "%"}, {"measurement": "Activity", "setting": "MDA-MB-231 [5]", "result": 5.1, "unit": "%"}, {"measurement": "Activity", "setting": "MDA-MB-231 [6]", "result": "Active"}, {"measurement": "Activity", "setting": "MCF7 [7]", "result": 8.6, "unit": "%"}, {"measurement": "Activity", "setting": "MCF7 [8]", "result": 4.6, "unit": "%"}, {"measurement": "Activity", "setting": "MCF7 [9]", "result": 9.1, "unit": "%"}, {"measurement": "IC50", "setting": "GES1", "result": 5.09, "unit": "µM"}, {"measurement": "Activity", "setting": "MCF7 [10]", "result": 32.8, "unit": "%"}, {"measurement": "Activity", "setting": "MCF7 [11]", "result": "Active"}, {"measurement": "Activity", "setting": "MCF7 [12]", "result": "Active"}, {"measurement": "Activity", "setting": "MDA-MB-231 [13]", "result": "Active"}, {"measurement": "Activity", "setting": "MCF7 [14]", "result": 46.3, "unit": "%"}, {"measurement": "Activity", "setting": "MCF7 [15]", "result": 8.7, "unit": "%"}, {"measurement": "Activity", "setting": "MCF7 [16]", "result": 6.5, "unit": "%"}, {"measurement": "Activity", "setting": "MCF7 [17]", "result": 41.43, "unit": "%"}, {"measurement": "Activity", "setting": "MCF7 [18]", "result": "Active"}, {"measurement": "Activity", "setting": "MCF7 [19]", "result": "Active"}, {"measurement": "IC50", "setting": "ECa-109 cell line", "result": 2.57, "unit": "µM"}, {"measurement": "Activity", "setting": "MCF7 [20]", "result": 41.9, "unit": "%"}, {"measurement": "Activity", "setting": "MDA-MB-231 [21]", "result": 98.6, "unit": "%"}, {"measurement": "Activity", "setting": "MCF7 [22]", "result": 90.9, "unit": "%"}]}]}
